Test results from ChEMBL document CHEMBL3244376, “Synthesis and biological activity of highly active alpha-aza analogues of luliberin” (1978).
Activity calls are given as the source filed them. The rule behind the calls is not given here. Where a SMILES comes first, the peptide text is derived from it. [ ]: non-standard residue; d: D form. The star is where a group is joined. pGlu = O=C1CC[C@@H](C(=O)O)N1; X2 = CN(N*)C(N)=O

Experiments:
Rattus norvegicus [1] = test: Ovulation-inducing activity in androgen-sterilized constant-estrus rat at 10 ug, iv; format: functional, organism-based
Method in brief: (§1)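 Androgen-sterilized constant-estrus rats. Doses are given as μg per rat. The readout is ovulation, scored as the number of animals ovulating out of the number treated at each dose. Groups held 3 to 6 rats.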

Rattus norvegicus [2] = test: Ovulation-inducing activity in iv dosed androgen-sterilized constant-estrus rat relative to luliberin; format: functional
Rattus norvegicus [3] = test: Ovulation-inducing activity in androgen-sterilized constant-estrus rat at 0.005 ug, iv; format: functional, organism-based; method in brief: as §1
Rattus norvegicus [4] = test: Ovulation-inducing activity in androgen-sterilized constant-estrus rat at 0.0025 ug, iv; format: functional, organism-based; method in brief: as §1
Rattus norvegicus [5] = test: Ovulation-inducing activity in androgen-sterilized constant-estrus rat at 0.01 ug, iv; format: functional, organism-based; method in brief: as §1
Rattus norvegicus [6] = test: Ovulation-inducing activity in androgen-sterilized constant-estrus rat at 0.10 ug, iv; format: functional, organism-based; method in brief: as §1
Rattus norvegicus [7] = test: Ovulation-inducing activity in androgen-sterilized constant-estrus rat at 0.05 ug, iv; format: functional, organism-based; method in brief: as §1
Rattus norvegicus [8] = test: Ovulation-inducing activity in androgen-sterilized constant-estrus rat at 0.001 ug, iv; format: functional, organism-based; method in brief: as §1
Rattus norvegicus [9] = test: Ovulation-inducing activity in androgen-sterilized constant-estrus rat at 1.0 ug, iv; format: functional, organism-based; method in brief: as §1
Rattus norvegicus [10] = test: Ovulation-inducing activity in androgen-sterilized constant-estrus rat at 0.25 ug, iv; format: functional, organism-based; method in brief: as §1
Rattus norvegicus [11] = test: Ovulation-inducing activity in androgen-sterilized constant-estrus rat at 0.125 ug, iv; format: functional, organism-based; method in brief: as §1
Rattus norvegicus [12] = test: Ovulation-inducing activity in androgen-sterilized constant-estrus rat at 0.031 ug, iv; format: functional, organism-based; method in brief: as §1
Rattus norvegicus [13] = test: Ovulation-inducing activity in androgen-sterilized constant-estrus rat at 0.062 ug, iv; format: functional, organism-based; method in brief: as §1

## CC(C)C[C@H](NC(=O)N(Cc1ccccc1)NC(=O)[C@H](Cc1ccc(O)cc1)NC(=O)[C@H](CO)NC(=O)[C@H](Cc1c[nH]c2ccccc12)NC(=O)[C@H](Cc1cnc[nH]1)NC(=O)[C@@H]1CCC(=O)N1)C(=O)N[C@@H](CCCNC(=N)N)C(=O)N1CCC[C@H]1C(=O)NNC(N)=O
Rattus norvegicus [1]
  Activity: Active

## CC(C)C[C@H](NC(=O)[C@@H](Cc1ccccc1)NC(=O)[C@H](Cc1ccc(O)cc1)NC(=O)[C@H](CO)NC(=O)[C@H](Cc1c[nH]c2ccccc12)NC(=O)[C@H](Cc1cnc[nH]1)NC(=O)[C@@H]1CCC(=O)N1)C(=O)N[C@@H](CCCNC(=N)N)C(=O)N1CCC[C@H]1C(=O)NNC(N)=O
Rattus norvegicus [2]
  fold change (FC): 5
Rattus norvegicus [3]
  Activity: Active
Rattus norvegicus [4]
  Activity: inactive

## CC(C)C[C@@H](C(=O)N[C@@H](CCCNC(=N)N)C(=O)N1CCC[C@H]1C(=O)NNC(N)=O)N(C)C(=O)[C@@H](Cc1ccccc1)NC(=O)[C@H](Cc1ccc(O)cc1)NC(=O)[C@H](CO)NC(=O)[C@H](Cc1c[nH]c2ccccc12)NC(=O)[C@H](Cc1cnc[nH]1)NC(=O)[C@@H]1CCC(=O)N1
Rattus norvegicus [5]
  Activity: Active
Rattus norvegicus [3]
  Activity: inactive

## CC(C)C[C@@H](C(=O)N[C@@H](CCCNC(=N)N)C(=O)N1CCC[C@H]1C(=O)NNC(N)=O)N(C)C(=O)[C@@H](Cc1ccccc1)NC(=O)[C@H](Cc1ccc(OC(C)(C)C)cc1)NC(=O)[C@H](CO)NC(=O)[C@H](Cc1c[nH]c2ccccc12)NC(=O)[C@H](Cc1cnc[nH]1)NC(=O)[C@@H]1CCC(=O)N1
Rattus norvegicus [6]
  Activity: Active
Rattus norvegicus [2]
  fold change (FC): 5

## CC(C)C[C@H](NC(=O)[C@@H](CO)NC(=O)[C@H](Cc1ccc(O)cc1)NC(=O)[C@H](CO)NC(=O)[C@H](Cc1c[nH]c2ccccc12)NC(=O)[C@H](Cc1cnc[nH]1)NC(=O)[C@@H]1CCC(=O)N1)C(=O)N[C@@H](CCCNC(=N)N)C(=O)N1CCC[C@H]1C(=O)NNC(N)=O
Rattus norvegicus [7]
  Activity: Active
Rattus norvegicus [8]
  Activity: inactive

## CC(C)C[C@H](NC(=O)CNC(=O)[C@H](Cc1ccc(O)cc1)NC(=O)[C@H](CO)NC(=O)[C@H](Cc1c[nH]c2ccccc12)NC(=O)[C@H](Cc1cnc[nH]1)NC(=O)[C@@H]1CCC(=O)N1)C(=O)N[C@@H](CCCNC(=N)N)C(=O)N1CCC[C@H]1C(=O)NN(C)C(N)=O ([pGlu]HWSYGLRP-X2)
Rattus norvegicus [9]
  Activity: Active
Rattus norvegicus [10]
  Activity: inactive

## CCNC(=O)N1CCCN1C(=O)[C@H](CCCNC(=N)N)NC(=O)[C@H](CC(C)C)NC(=O)[C@@H](Cc1ccccc1)NC(=O)[C@H](Cc1ccc(O)cc1)NC(=O)[C@H](CO)NC(=O)[C@H](Cc1c[nH]c2ccccc12)NC(=O)[C@H](Cc1cnc[nH]1)NC(=O)[C@@H]1CCC(=O)N1
Rattus norvegicus [9]
  Activity: Active
Rattus norvegicus [11]
  Activity: inactive

## CC(C)C[C@H](NC(=O)[C@@H](Cc1ccccc1)NC(=O)[C@H](Cc1ccc(O)cc1)NC(=O)[C@H](CO)NC(=O)[C@H](Cc1c[nH]c2ccccc12)NC(=O)[C@H](Cc1cnc[nH]1)NC(=O)[C@@H]1CCC(=O)N1)C(=O)N[C@@H](CCCNC(=N)N)C(=O)N1CCC[C@H]1C(=O)NCC(N)=O
Rattus norvegicus [5]
  Activity: Active
Rattus norvegicus [3]
  Activity: inactive

## CC(C)C[C@H](NC(=O)[C@@H](Cc1c[nH]c2ccccc12)NC(=O)[C@H](Cc1ccc(O)cc1)NC(=O)[C@H](CO)NC(=O)[C@H](Cc1c[nH]c2ccccc12)NC(=O)[C@H](Cc1cnc[nH]1)NC(=O)[C@@H]1CCC(=O)N1)C(=O)N[C@@H](CCCNC(=N)N)C(=O)N1CCC[C@H]1C(=O)NNC(N)=O
Rattus norvegicus [2]
  fold change (FC): 5
Rattus norvegicus [12]
  Activity: inactive
Rattus norvegicus [13]
  Activity: Active

## CCNC(=O)[C@@H]1CCCN1C(=O)[C@H](CCCNC(=N)N)NC(=O)[C@H](CC(C)C)NC(=O)[C@@H](COC(C)(C)C)NC(=O)[C@H](Cc1ccc(O)cc1)NC(=O)[C@H](CO)NC(=O)[C@H](Cc1c[nH]c2ccccc12)NC(=O)[C@H](Cc1cnc[nH]1)NC(=O)[C@@H]1CCC(=O)N1
Rattus norvegicus [6]
  Activity: Active
